Measured values from ChEMBL document CHEMBL4020747, “Drug-like property-driven optimization of 4-substituted 1,5-diarylanilines as potent HIV-1 non-nucleoside reverse transcriptase inhibitors against rilpivirine-resistant mutant virus” (Bioorg Med Chem Lett, 2017).
Values after ≈ are worked out from the molar mass of the structure shown.

Key:
[1] = Octanol-water partition coefficient, log P of the compound at pH 7.4 after 24 hrs by HPLC method; format: physicochemical; details: pH 7.4, 24 h
Liver [2] = assay: (§1) Half life in human liver microsomes at 1 uM pretreated up to 45 mins followed by NADPH addition by LC/MS/MS analysis; format: ADME, microsome; details: microsomes, 1 µM
Summary of the method: (§2)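 Remaining parent was quantified by LC/MS/MS at several time points to give t1/2 (min). Data from at least two experiments in parallel.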

TZM = assay: (§3) Cytotoxicity against human TZM-bl cells infected with HIV1 NL4-3; format: cell-based; details: tzm
[3] = Inhibition of rilpivirine-resistant HIV1 NL4-3 reverse transcriptase E138K/M184I double mutant infected in human TZM-b1 cells after 2 days by bright Glo-luciferase reporter gene assay; format: cell-based; details: Human immunodeficiency virus 1, NL4-3, TZM-b1, 48 h
Summary of the method: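 TZM-bl cells infected with NL4-3 variant carrying E138K or E138K+M184I RT mutations; EC50 from luciferase reporter gene expression. Test compounds up to 100 ng/mL highest concentration; at least three experiments (n = 3). Run in parallel with wild-type NL4-3 and reference drug.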

Liver [4] = assay: (§4) Half life in human liver S9 fractions at 1 uM measured pretreated up to 45 mins followed by NADPH addition by LC/MS/MS analysis; format: ADME, tissue-based; details: s9, 1 µM; summary of the method: as §2
Plasma = assay: (§5) Half life in human plasma at 10 ug/ml by LC/MS/MS analysis; format: ADME, cell-free
[5] = Inhibition of wild type HIV1 NL4-3 reverse transcriptase infected in human TZM-b1 cells after 2 days by bright Glo-luciferase reporter gene assay; format: cell-based; details: Human immunodeficiency virus 1, NL4-3, TZM-b1, 48 h
Summary of the method: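 Anti-HIV activity against HIV-1 NL4-3 replication in TZM-bl cells, read out by luciferase gene expression. EC50 values from at least three experiments (n = 3). Top test concentration 100 ng/mL for the newly made series.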

[6] = as §1; format: ADME, microsome; details: liver microsomes; summary of the method: as §2
[7] = as §3; format: cell-based; details: TZM-bl cells infected with HIV1 NL4-3
[8] = Aqueous solubility of the compound in phosphate buffer at pH 7.4 after 4 hrs by HPLC-UV analysis; format: physicochemical
Summary of the method: (§6)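 Aqueous solubility measured by HPLC at pH 2.0 and at pH 7.4.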

[9] = as §4; format: ADME, tissue-based; details: liver S9 fraction; summary of the method: as §2
[10] = as §5; format: ADME, cell-free
[11] = Aqueous solubility of the compound in 0.01 M HCl at pH 2 after 4 hrs by HPLC-UV analysis; format: physicochemical; summary of the method: as §6
[12] = Inhibition of wild-type HIV-1 3B reverse transcriptase infected in human MT4 cells assessed as reduction in virus-induced cytopathic effect after 5 days by MTT assay; format: cell-based; details: Human immunodeficiency virus 1, 3B, MT4, 120 h
[13] = system: Human immunodeficiency virus; assay: Fold resistance, ratio of EC50 for rilpivirine-resistant HIV1 NL4-3 reverse transcriptase E138K/M184I double mutant to EC50 for wild type HIV1 NL4-3 reverse transcriptase
Summary of the method: (§7)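 Fold change calculated as EC50 against the resistant NL4-3 variant (E138K or E138K+M184I) divided by EC50 against wild-type NL4-3, both measured in parallel in TZM-bl cells by luciferase reporter expression.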

[14] = system: Human immunodeficiency virus 1; assay: Fold resistance, ratio of EC50 for rilpivirine-resistant HIV1 NL4-3 reverse transcriptase E138K mutant to EC50 for wild type HIV1 NL4-3 reverse transcriptase; summary of the method: as §7

SMILES | logP [1] | t1/2 (Liver [2]) | CC50 (TZM) | EC50 [3] | t1/2 (Liver [4]) | t1/2 (Plasma) | EC50 [5] | half-life at 1 µM [6] | CC50 [7] | solubility at 4 h [8] | half-life at 1 µM [9] | half-life at 10 ug/ml [10] | solubility at 4 h [11] | EC50 [12] | Ratio EC50 [13] | Ratio EC50 [14]
Cc1cc(/C=C/C#N)cc(C)c1Nc1ccnc(Nc2ccc(C#N)cc2)n1 [RILPIVIRINE] | > 5 | 1.8 h | > 273 nM | 2.38 nM | 1.7 h | 92 h | 0.44 nM | – | – | – | – | – | – | – | – | –
Cc1cc(/C=C/C#N)cc(C)c1Oc1cc(Nc2ccc(C#N)cc2)c(N)cc1C(=O)N1CC(F)(F)C1 | 3.58 | – | – | – | – | – | 13.4 nM | 0.233 h | > 200 nM | 6.59 µg/mL (≈ 13.2 µM) | 0.233 h | 57 h | 57.6 µg/mL (≈ 115 µM) | – | – | –
Cc1cc(C#N)cc(C)c1Oc1nc(Nc2ccc(C#N)cc2)nc(N)c1Br [ETRAVIRINE] | – | – | – | – | – | – | – | – | – | – | – | – | – | > 1.5 nM | – | –
Cc1cc(/C=C/C#N)cc(C)c1Oc1cc(Nc2ccc(C#N)cc2)c(N)cc1C(=O)NN | 2.31 | 0.6 h | > 228 nM | – | 0.65 h | 8 h | 11.6 nM | – | – | 2.4 µg/mL (≈ 5.47 µM) | – | – | 89.6 µg/mL (≈ 204 µM) | – | – | –
Cc1cc(/C=C/C#N)cc(C)c1Oc1cc(Nc2ccc(C#N)cc2)c(N)cc1C(N)=O | 3.53 | 1.5 h | – | – | 1.8 h | 65 h | – | – | – | – | – | – | – | – | – | –
COCCOC(=O)c1cc(N)c(Nc2ccc(C#N)cc2)cc1Oc1c(C)cc(/C=C/C#N)cc1C | > 5 | 0.317 h | > 207 nM | 9.54 nM | 0.158 h | 62 h | 1.52 nM | – | – | 0.77 µg/mL (≈ 1.6 µM) | – | – | 1.64 µg/mL (≈ 3.4 µM) | – | 6.3 | 2.9
Cc1cc(/C=C/C#N)cc(C)c1Oc1cc(Nc2ccc(C#N)cc2)c(N)cc1C(=O)NCCCO | 3.22 | – | > 208 nM | – | – | – | 24.9 nM | – | – | 1.01 µg/mL (≈ 2.1 µM) | – | – | 19.9 µg/mL (≈ 41.3 µM) | – | – | 0.9
Cc1cc(/C=C/C#N)cc(C)c1Oc1cc(Nc2ccc(C#N)cc2)c(N)cc1C(=O)NCCCl | > 5 | 1.02 h | > 206 nM | 17.3 nM | 1.23 h | 8 h | 3.29 nM | – | – | 1.59 µg/mL (≈ 3.27 µM) | – | – | 9.53 µg/mL (≈ 19.6 µM) | – | 5.2 | 2.6
Cc1cc(/C=C/C#N)cc(C)c1Oc1cc(Nc2ccc(C#N)cc2)c(N)cc1C(=O)OCCC#N | > 5 | 0.283 h | > 210 nM | 4.61 nM | 0.2 h | 32 h | 1.11 nM | – | – | 0.36 µg/mL (≈ 0.754 µM) | – | – | 0.94 µg/mL (≈ 1.97 µM) | – | 4.1 | 2.4
Cc1cc(/C=C/C#N)cc(C)c1Oc1cc(Nc2ccc(C#N)cc2)c(N)cc1C(=O)N1CC1 | 2.21 | 2.63 h | > 223 nM | 16.7 nM | 1.83 h | 12 h | 3.33 nM | – | – | 1.2 µg/mL (≈ 2.67 µM) | – | – | 94.2 µg/mL (≈ 210 µM) | – | 5 | 2.6
